This note sets out measurements from ChEMBL document CHEMBL1122923, “Structural features of imidazole derivatives that enhance styrene oxide hydrolase activity in rat hepatic microsomes” (J Med Chem, 1985).

The species entered for series [1] is Rattus norvegicus. Nature of the series: Enhancement of styrene hydrolase activity was determined in male wistar rat hepatic microsomes given to 3-methylcholanthrene treated rats. As to conditions: Liver. The method in brief: (§1)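 Male Wistar rats were pretreated ip with 3-methylcholanthrene 40 mg/kg daily for 3 days; washed liver microsomes were then prepared. Reported as activity ratio ± SD, n = 3-4 or individual.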

The species named for series [2] is Rattus norvegicus. The series can be described thus: Enhancement of styrene hydrolase activity was determined in male wistar rat hepatic microsomes given to phenobarbital treated rats. As to conditions: Liver. The gist of the method:
(§2)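 Rats were given phenobarbital 80 mg/kg ip daily for 3 days before washed hepatic microsomes were prepared. Ratio of activity with vs without derivative, from 3-4 rats or individual values.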

Series [3] is filed under the species Rattus norvegicus. Nature of the series: Enhancement of styrene hydrolase activity was determined in male wistar rat hepatic microsomes given to untreated rats. As to conditions: Liver. The method in brief: (§3)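 Hepatic microsomes (washed) from untreated male Wistar rats (200 ± 20 g). Incubation: 0.25 M Tris-Cl pH 8.7, 0.03% Tween-80, 0.1-0.2 mg protein, 37 °C, 10 min, stopped with hexanes, duplicate tubes. Enhancement is the activity ratio with/without derivative, mean ± SD of 3-4 rats.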

The species entered for series [4] is Rattus norvegicus. The series can be described thus: Maximum enhancement of styrene oxide hydrolase activity was reported at compound concentration of 1e-3 M.
For series [5], the target named is T1, Epoxide hydrolase 1 (Rattus norvegicus) (UniProt P07687).
T1 sequence (whole entry): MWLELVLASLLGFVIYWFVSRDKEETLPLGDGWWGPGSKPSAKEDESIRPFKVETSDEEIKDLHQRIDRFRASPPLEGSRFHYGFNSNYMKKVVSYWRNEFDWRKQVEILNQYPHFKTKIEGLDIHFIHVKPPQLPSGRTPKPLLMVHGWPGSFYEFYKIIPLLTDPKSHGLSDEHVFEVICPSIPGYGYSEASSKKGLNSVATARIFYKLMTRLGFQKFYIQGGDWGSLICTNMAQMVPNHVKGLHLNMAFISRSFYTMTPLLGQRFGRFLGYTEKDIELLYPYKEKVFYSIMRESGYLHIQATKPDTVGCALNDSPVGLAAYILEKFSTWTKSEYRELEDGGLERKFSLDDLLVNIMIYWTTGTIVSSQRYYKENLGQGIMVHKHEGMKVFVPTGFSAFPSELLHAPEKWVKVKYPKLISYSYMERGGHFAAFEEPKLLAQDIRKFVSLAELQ
The series can be described thus: Enhanced styrene oxide hydrolase activity pH 8.7. It counts as functional. The method in brief:
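Imidazoles were added from aqueous solution, with diluted HCl or solvent in reference tubes, and incubated 10 min at 37 °C. Hexane stopped the reaction; tubes were run in duplicate. E100 (the concentration giving a 100% rise) came from the linear concentration-effect plot; mean ± SD over n rats.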

A short description of series [6]: Partition coefficient (logP). As to conditions: octanol/water. It counts as physicochemical.
For series [7], the target named is T1, Epoxide hydrolase 1 (Rattus norvegicus). Nature of the series: (§4) Enhancement of epoxide hydrolase activity. The method in brief:
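Microsomes from untreated rats with a concentration series of N-1-substituted imidazoles added from aqueous solution. Styrene oxide hydrolysis in 0.25 M Tris-Cl pH 8.7, 0.03% Tween-80, 10 min, duplicate tubes, no-tissue blanks. E100 is the concentration giving 100% enhancement, read from the linear concentration-effect range using at least three concentrations on each side. Mean ± SD over individual rats.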

The species named for series [8] is Rattus norvegicus. The series can be described thus: Maximum enhancement of styrene oxide hydrolase activity was reported at compound concentration of 1e-4M. The gist of the method:
(§5)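 Washed liver microsomes from untreated male Wistar rats (200 ± 20 g), stored at -20 °C. Tubes (0.145 mL) held 0.25 M Tris-Cl pH 8.7, 0.03% Tween-80, 0.1-0.2 mg microsomal protein and ¹⁴C-styrene oxide. Imidazoles were added from aqueous solution, in duplicate tubes at each concentration. Incubation was 10 min at 37 °C, stopped with hexanes. Maximum enhancement is the highest activity ratio (with/without additive) observed; mean ± SD over individual rats.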

For series [9], the target named is T1, Epoxide hydrolase 1 (Rattus norvegicus). Described as §4. The gist of the method:
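Microsomes from untreated rats, or rats given PB 80 mg/kg or 3MC 40 mg/kg ip daily for 3 days; 0.1-0.2 mg protein, 0.25 M Tris-Cl pH 8.7, 0.03% Tween-80. Value is the ratio of activity with to without derivative; mean ± SD, 3-4 rats.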
The source holds these as a separate data set.

The species entered for series [10] is Rattus norvegicus. The series can be described thus: Maximum enhancement of styrene oxide hydrolase activity was reported at compound concentration of 5e-4 M. The method in brief:
as §5

For series [11], the species on record is Rattus norvegicus. Nature of the series: Maximum enhancement of styrene oxide hydrolase activity was reported at compound concentration of 1e-1M.
The species entered for series [12] is Rattus norvegicus. Nature of the series: Maximum enhancement of styrene oxide hydrolase activity was reported at compound concentration of 5e-3 M.
The species named for series [13] is Rattus norvegicus. The series can be described thus: Enhancement of styrene hydrolase activity was determined in male wistar rat hepatic microsomes given to phenobarbital treated rats. As to conditions: Liver. The method in brief:
as §2

The species named for series [14] is Rattus norvegicus. The series can be described thus: Enhancement of styrene hydrolase activity was determined in male wistar rat hepatic microsomes given to untreated rats. As to conditions: Liver. The method in brief:
as §3

The species entered for series [15] is Rattus norvegicus. The series can be described thus: Enhancement of styrene hydrolase activity was determined in male wistar rat hepatic microsomes given to 3-methylcholanthrene treated rats. As to conditions: Liver. The method in brief:
as §1

Series [16] is filed under the species Rattus norvegicus. The series can be described thus: Maximum enhancement of styrene oxide hydrolase activity was reported at compound concentration of 1e-2M.
The species named for series [17] is Rattus norvegicus. Nature of the series: Maximum enhancement of styrene oxide hydrolase activity was reported at compound concentration of 5e-2M.

In the case of `c1ccc(-c2ncc[nH]2)cc1`, the Enhancement in the series filed under Rattus norvegicus [1] came out at 2.09; in the series listed under Rattus norvegicus [2], 1.99; in the series listed under Rattus norvegicus [3] it was 2.
As for `CC(=O)N1CCN(c2ccc(OCC3COC(Cn4ccnc4)(c4ccc(Cl)cc4Cl)O3)cc2)CC1` (centres undefined), the Max enhancement in the series filed under Rattus norvegicus [4] was determined as 3.3. In series [5], the E100 is 54 µM.
Turning to `Clc1ccccc1C(c1ccccc1)(c1ccccc1)n1ccnc1` [CLOTRIMAZOLE], the logP in series [6] is reported as 6.14. The Log 1/E100 in [7] worked out at 5.21. In addition, the Max enhancement in the series listed under Rattus norvegicus [8] was determined as 5.4. In addition, the E100 in [5] is 6.2 µM.
Consider `Clc1ccc(COC(Cn2ccnc2)c2ccc(Cl)cc2Cl)c(Cl)c1` (centres undefined) [MICONAZOLE], for which the logP in series [6] (read-out: logP) turned out to be 5.84. The Log 1/E100 in [9] was found to be 4.08. In addition, the Max enhancement in the series listed under Rattus norvegicus [10] amounted to 3.1. For the same compound, the E100 in [5] amounted to 84 µM.
For `Oc1ccc(-n2ccnc2)cc1`, the lipophilicity (logP) in series [6] (read-out: logP) was 0.94. In addition, the Log 1/E100 in series [9] was found to be 3.62. Besides, in the series filed under Rattus norvegicus [4], the Max enhancement is 3.8. In addition, the E100 in series [5] worked out at 240 µM.
In the case of `c1c[nH]cn1` [IMIDAZOLE], the lipophilicity (logP) in series [6] (read-out: logP) was -0.42. Further, the Log 1/E100 in series [7] came out at 2.05. The Max enhancement in the series listed under Rattus norvegicus [11] turned out to be 5.1. Also, the E100 in series [5] turned out to be 8800 µM.
On to `Fc1ccc(-n2ccnc2)cc1`, for which, in series [6] (read-out: logP), the log partition coefficient (logP) was found to be 1.67. Also, the Log 1/E100 in series [9] was determined as 3.26. Besides, the Max enhancement in the series listed under Rattus norvegicus [12] came to 4.4. In addition, in series [5], the E100 stood at 550 µM.
`c1ccc(C2NCCN2)cc1`: the Enhancement in the series filed under Rattus norvegicus [13] was determined as 1.11; in the series listed under Rattus norvegicus [14], 1.19; in the series filed under Rattus norvegicus [15] it was 1.15.
Take `O=[N+]([O-])c1ccc(-n2ccnc2)cc1`: the logP in series [6] (read-out: logP) is 1.19. The Log 1/E100 in [9] is 2.4. Besides, the Max enhancement in the series listed under Rattus norvegicus [4] was found to be 1.3. Moreover, the E100 in series [5] came out at 3900 µM.
As for `c1ccc(-c2c[nH]cn2)cc1`, the Enhancement in the series filed under Rattus norvegicus [1] was found to be 2.61; in the series filed under Rattus norvegicus [2], 2.45; in the series filed under Rattus norvegicus [3], 2.3.
Regarding `c1ccc(-n2ccnc2)cc1`, the logP in series [6] (read-out: logP) turned out to be 1.48. Besides, in series [9], the Log 1/E100 was found to be 3.48. The Enhancement in the series filed under Rattus norvegicus [13] amounted to 3.15; in the series listed under Rattus norvegicus [14] it was 3.34; in the series listed under Rattus norvegicus [15] it was 3.75. Besides, in the series listed under Rattus norvegicus [16], the Max enhancement worked out at 4.7. Moreover, the E100 in [5] was 330 µM.
`c1ccc(Cn2ccnc2)cc1` [BENZYLIMIDAZOLE]: the logP in [6] (read-out: logP) was 2.01. The Log 1/E100 in series [9] turned out to be 3.64. In addition, in the series listed under Rattus norvegicus [12], the Max enhancement was 5.7. The E100 in [5] was found to be 230 µM.
As to `CCn1ccnc1`, the logP in series [6] (read-out: logP) came to 0.81. In addition, in series [7], the Log 1/E100 came to 2.55. Further, the Max enhancement in the series filed under Rattus norvegicus [17] turned out to be 4.6. Moreover, the E100 in series [5] was found to be 2800 µM.
`Cn1ccnc1` [1-METHYLIMIDAZOLE]: the lipophilicity (logP) in series [6] (read-out: logP) was found to be 0.28. Also, the Log 1/E100 in series [9] was determined as 1.94. Further, in the series filed under Rattus norvegicus [17], the Max enhancement was found to be 3.9. In series [5], the E100 came to 12000 µM.

For orientation: logP means the decadic logarithm of the partition coefficient of the neutral form, usually between octanol and water.
